Test results from ChEMBL document CHEMBL4376860, “Discovery of Novel Dual Poly(ADP-ribose)polymerase and Phosphoinositide 3-Kinase Inhibitors as a Promising Strategy for Cancer Therapy” (J Med Chem, 2020).
Calls of active or inactive are those of the source. No cut-off for these calls is given here.

Assays:
MDA-MB-468 [1] = assay: Induction of apoptosis in human MDA-MB-468 cells assessed as late apoptotic cells at 1 uM measured after 72 hrs by Annexin V-FITC/propidium iodide staining based flow cytometry (reference value: 0.78%); type: functional
[2] = biological target: Phosphatidylinositol 4,5-bisphosphate 3-kinase catalytic subunit alpha isoform (Homo sapiens, UniProt P42336); assay: Inhibition of PI3Kalpha (unknown origin) using PIP2 as substrate measured after 1 hr by ADP-glo plus luminescence assay
Sequence of Phosphatidylinositol 4,5-bisphosphate 3-kinase catalytic subunit alpha isoform (P42336 whole entry, canonical isoform): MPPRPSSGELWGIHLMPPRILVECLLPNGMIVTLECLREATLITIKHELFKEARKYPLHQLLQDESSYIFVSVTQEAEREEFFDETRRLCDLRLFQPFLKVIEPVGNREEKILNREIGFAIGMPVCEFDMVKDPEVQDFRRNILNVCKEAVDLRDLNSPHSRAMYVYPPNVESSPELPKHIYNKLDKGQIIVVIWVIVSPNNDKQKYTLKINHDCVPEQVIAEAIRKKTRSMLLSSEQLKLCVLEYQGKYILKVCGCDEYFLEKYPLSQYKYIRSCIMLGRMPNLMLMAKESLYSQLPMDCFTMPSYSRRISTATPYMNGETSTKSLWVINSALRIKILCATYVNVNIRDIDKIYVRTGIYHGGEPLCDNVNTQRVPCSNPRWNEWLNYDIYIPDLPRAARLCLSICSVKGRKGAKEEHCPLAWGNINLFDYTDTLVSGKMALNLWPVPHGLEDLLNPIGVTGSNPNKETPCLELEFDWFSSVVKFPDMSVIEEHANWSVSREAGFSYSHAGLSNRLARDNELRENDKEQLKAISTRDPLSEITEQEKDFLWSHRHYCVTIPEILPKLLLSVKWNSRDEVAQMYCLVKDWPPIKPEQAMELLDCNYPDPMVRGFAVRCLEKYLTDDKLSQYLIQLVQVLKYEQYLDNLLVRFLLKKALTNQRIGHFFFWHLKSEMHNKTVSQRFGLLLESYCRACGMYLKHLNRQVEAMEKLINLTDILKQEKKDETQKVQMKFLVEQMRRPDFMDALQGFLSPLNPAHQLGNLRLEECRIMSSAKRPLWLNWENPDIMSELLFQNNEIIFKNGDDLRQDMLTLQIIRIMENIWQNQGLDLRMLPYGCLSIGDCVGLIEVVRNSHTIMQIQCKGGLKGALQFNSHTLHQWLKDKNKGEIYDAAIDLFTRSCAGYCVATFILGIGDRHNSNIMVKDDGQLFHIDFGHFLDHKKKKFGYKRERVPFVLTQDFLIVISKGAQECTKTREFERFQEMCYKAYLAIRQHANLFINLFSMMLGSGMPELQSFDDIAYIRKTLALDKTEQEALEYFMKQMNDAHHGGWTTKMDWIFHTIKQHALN

MDA-MB-468 [3] = assay: Inhibition of PI3K in human MDA-MB-468 cells assessed as increase in gammaH2AX foci formation at 1 uM measured after 72 hrs by DAPI staining based immunofluorescence microscopic analysis; type: cell-based
How it was run: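 MDA-MB-468 cells on coverslips given drugs for 72 h. Fixed in 3% formaldehyde, permeabilized with 0.1% Triton X-100, blocked in 10% FBS/PBS, then rabbit anti-γH2AX (Ser139) overnight at 4 °C. Secondary antibody and DAPI stain followed. About 200 cells scored for foci; a cell was positive with more than 5 foci. Three independent experiments.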

MDA-MB-468 [4] = assay: Induction of apoptosis in human MDA-MB-468 cells assessed as necrotic cells at 1 uM measured after 72 hrs by Annexin V-FITC/propidium iodide staining based flow cytometry (reference value: 0.13%); type: functional
MDA-MB-468 [5] = assay: Antiproliferative activity against human MDA-MB-468 cells measured after 7 days by Celltiter-glo assay; type: functional, cell-based; conditions: MDA-MB-468, 168 h
How it was run: (§1)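 Cells maintained in RPMI1640 with 10% FBS at 37 °C, 5% CO2. Seeded the day before dosing, grown 12 h, then exposed to graded compound concentrations for 7 days. CellTiter-Glo reagent added, 10 min at room temperature, luminescence read. Inhibition % = (1-(RLU compound - RLU blank)/(RLU DMSO - RLU blank))×100. IC50 from nonlinear regression, normalized dose-response fit.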

HCT-116 = assay: Antiproliferative activity against human HCT116 cells measured after 7 days by Celltiter-glo assay; type: functional, cell-based; conditions: HCT-116, 168 h; how it was run: as §1
[6] = biological target: Poly [ADP-ribose] polymerase 1 (Homo sapiens, UniProt P09874); assay: Inhibition of recombinant human PARP1 using histone as substrate after 1 hr in presence of biotinylated NAD+ by ELISA
Sequence of Poly [ADP-ribose] polymerase 1 (P09874 whole entry): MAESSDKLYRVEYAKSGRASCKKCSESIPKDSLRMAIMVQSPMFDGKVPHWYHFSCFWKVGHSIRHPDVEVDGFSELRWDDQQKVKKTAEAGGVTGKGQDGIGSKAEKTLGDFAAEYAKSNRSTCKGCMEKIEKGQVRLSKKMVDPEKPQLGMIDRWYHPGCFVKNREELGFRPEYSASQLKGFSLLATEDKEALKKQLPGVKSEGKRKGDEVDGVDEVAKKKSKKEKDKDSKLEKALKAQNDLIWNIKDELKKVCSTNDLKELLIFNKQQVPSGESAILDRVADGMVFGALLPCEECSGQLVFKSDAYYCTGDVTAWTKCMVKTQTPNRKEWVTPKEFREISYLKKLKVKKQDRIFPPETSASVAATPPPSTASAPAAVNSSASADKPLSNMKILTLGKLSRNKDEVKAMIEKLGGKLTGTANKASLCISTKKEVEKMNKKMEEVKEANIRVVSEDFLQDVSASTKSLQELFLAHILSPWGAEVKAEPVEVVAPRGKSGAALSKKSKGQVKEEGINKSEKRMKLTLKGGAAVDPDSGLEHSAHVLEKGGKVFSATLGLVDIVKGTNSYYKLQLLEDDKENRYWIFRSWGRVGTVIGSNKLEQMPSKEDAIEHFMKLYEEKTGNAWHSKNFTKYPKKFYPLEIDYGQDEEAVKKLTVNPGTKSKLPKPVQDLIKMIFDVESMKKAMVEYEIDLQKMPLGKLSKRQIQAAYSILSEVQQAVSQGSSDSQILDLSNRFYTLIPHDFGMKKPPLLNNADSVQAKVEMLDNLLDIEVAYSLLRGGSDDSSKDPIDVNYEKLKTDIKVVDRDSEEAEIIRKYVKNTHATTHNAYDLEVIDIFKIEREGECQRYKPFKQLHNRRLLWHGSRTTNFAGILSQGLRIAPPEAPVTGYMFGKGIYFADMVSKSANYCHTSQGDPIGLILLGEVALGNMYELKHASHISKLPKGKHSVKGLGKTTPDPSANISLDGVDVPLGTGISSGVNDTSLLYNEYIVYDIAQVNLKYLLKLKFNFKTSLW

MDA-MB-468 [7] = assay: Antitumor activity against human MDA-MB-468 cells xenografted in BALB/c mouse assessed as tumor growth inhibition at 50 mg/kg, ip administered every 2 days for 34 days and measured at 2 days interval during compound dosing relative to control; type: functional; conditions: MDA-MB-468, ip, read-out: TGI
MDA-MB-231 = assay: Antiproliferative activity against human MDA-MB-231 cells measured after 7 days by Celltiter-glo assay; type: functional, cell-based; conditions: MDA-MB-231, 168 h; how it was run: as §1
MDA-MB-468 [8] = assay: Inhibition of PI3K in human MDA-MB-468 cells assessed as reduction in BRCA2 mRNA level at 1 uM by Trizol reagent-based RT-PCR analysis; type: cell-based
How it was run: (§2)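 Total RNA from treated MDA-MB-468 cells extracted with TRIzol. BRCA1 or BRCA2 mRNA quantified by real-time PCR with GAPDH as internal control. Results given as fold change relative to the internal control. Mean ± SD of three independent experiments.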

MDA-MB-468 [9] = assay: Induction of apoptosis in human MDA-MB-468 cells assessed as viable cells at 1 uM measured after 72 hrs by Annexin V-FITC/propidium iodide staining based flow cytometry (reference value: 95.2%); type: functional; conditions: MDA-MB-468, 72 h, read-out: Activity
MDA-MB-468 [10] = assay: Inhibition of PI3K in human MDA-MB-468 cells assessed as reduction in pS6 phosphorylation at S240 residue at 1 uM measured after 6 to 72 hrs by Western blot analysis; type: cell-based
How it was run: (§3)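 MDA-MB-468 cells seeded overnight, then exposed for 6 h; control medium contained 1‰ DMSO. Lysates run on 8–12% SDS-PAGE and transferred to PVDF. Blots blocked in 5% BSA/TBST and probed for pAKT-Ser473/total AKT or pS6-Ser240/total S6, with β-actin as loading control. HRP secondary with ECL detection; bands quantified by densitometry. Three independent experiments.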

MDA-MB-468 [11] = assay: Inhibition of PI3K in human MDA-MB-468 cells assessed as reduction in BRCA1 mRNA level at 1 uM by Trizol reagent-based RT-PCR analysis; type: cell-based; how it was run: as §2
HCC1937 = assay: Antiproliferative activity against human HCC1937 cells measured after 7 days by Celltiter-glo assay; type: functional, cell-based; conditions: HCC1937, 168 h; how it was run: as §1
MDA-MB-468 [12] = assay: Inhibition of PI3K in human MDA-MB-468 cells assessed as reduction in RAD51 foci formation at 1 uM measured after 72 hrs by DAPI staining based immunofluorescence microscopic analysis; type: cell-based
How it was run: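 RAD51 foci in MDA-MB-468 cells on coverslips after 72 h drug exposure. Cells fixed (3% formaldehyde), permeabilized (0.1% Triton X-100), blocked in 10% FBS/PBS, incubated overnight at 4 °C with rabbit anti-RAD51 polyclonal, then secondary antibody plus DAPI. Foci and percent positive cells (>5 foci per cell) counted from about 200 cells. Mean ± SD of three independent experiments.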

MDA-MB-468 [13] = assay: Induction of apoptosis in human MDA-MB-468 cells assessed as increase in cleaved PARP level at 1 uM […] by Western blot analysis; type: functional, cell-based
MDA-MB-468 [14] = assay: Inhibition of PI3K in human MDA-MB-468 cells assessed as reduction in AKT phosphorylation at S473 residue at 1 uM measured after 6 to 72 hrs by Western blot analysis; type: cell-based; how it was run: as §3
MDA-MB-468 [15] = assay: Induction of DNA damage in human MDA-MB-468 cells at 1 uM measured after 72 hrs by comet assay; type: functional, cell-based
How it was run: (§4)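 MDA-MB-468 cells treated for 72 h, harvested and run in a neutral comet assay. Ethidium bromide staining after electrophoresis. About 200 cell images per group analysed with CASP. DNA damage scored as tail intensity (percentage DNA in tail) and olive tail moment. Mean ± SD of three independent experiments.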

MDA-MB-468 [16] = assay: Induction of apoptosis in human MDA-MB-468 cells assessed as early apoptotic cells at 1 uM measured after 72 hrs by Annexin V-FITC/propidium iodide staining based flow cytometry (reference value: 3.88%); type: functional
MDA-MB-468 [17] = assay: Activation of ERK in human MDA-MB-468 cells assessed as increase in ERK autophosphorylation at T202 residue at 1 uM measured after 6 to 72 hrs by Western blot analysis; type: cell-based
How it was run: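 MDA-MB-468 cells seeded in six-well plates, incubated overnight, then treated for 6 h, with 1‰ (v/v) DMSO medium as control. Lysates cleared at 4 °C, protein quantified by BCA, resolved by 8-12% SDS-PAGE and transferred to PVDF. Membranes blocked in 5% BSA/TBST, probed with primary antibodies (pERK-Thr202, total ERK, cleaved PARP, β-actin) and HRP secondary. ECL detection, band densitometry.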

[18] = Toxicity in BALB/c mouse xenografted with human MDA-MB-468 cells assessed as mortality at 50 mg/kg, ip administered every 2 days for 34 days; type: organism-based; conditions: in vivo
How it was run: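 Nude mice bearing subcutaneous right-flank MDA-MB-468 tumours (2 × 10^6 exponential-phase cells implanted). Randomised at about 100 mm³ tumour volume; 6 mice per group. Dosed ip every 2 days for 34 days. Vehicle controls received PBS with 5% DMSO. Body weight and tumour size recorded every 2 days; tumour volume calculated as ab²/2 from caliper diameters.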

MDA-MB-468 [19] = assay: Induction of DNA damage in human MDA-MB-468 cells at 2 uM measured after 72 hrs by comet assay; type: functional, cell-based; how it was run: as §4
DU-145 = assay: Antiproliferative activity against human DU145 cells measured after 7 days by Celltiter-glo assay; type: functional, cell-based; conditions: DU-145, 168 h; how it was run: as §1
A549 = assay: Antiproliferative activity against human A549 cells measured after 7 days by Celltiter-glo assay; type: functional, cell-based; conditions: A549, 168 h; how it was run: as §1
CAKI-1 = assay: Antiproliferative activity against human CAKI-1 cells measured after 7 days by Celltiter-glo assay; type: functional, cell-based; conditions: CAKI-1, 168 h; how it was run: as §1
Ramos = assay: Antiproliferative activity against human Ramos cells measured after 7 days by Celltiter-glo assay; type: functional, cell-based; conditions: 168 h; how it was run: as §1
A2780 = assay: Antiproliferative activity against human A2780 cells measured after 7 days by Celltiter-glo assay; type: functional, cell-based; conditions: A2780, 168 h; how it was run: as §1
MDA-MB-468 [20] = conditions: Homo sapiens, 2 uM
MDA-MB-468 [21] = conditions: Homo sapiens, 2 uM; remark: listed apart in the source
SW-620 = assay: Antiproliferative activity against human SW620 cells measured after 7 days by Celltiter-glo assay; type: functional, cell-based; conditions: SW-620, 168 h; how it was run: as §1
MDA-MB-468 [22] = assay: Induction of apoptosis in human MDA-MB-468 cells assessed as viable cells at 2 uM measured after 72 hrs by Annexin V-FITC/propidium iodide staining based flow cytometry (reference value: 95.2%); type: functional
MDA-MB-468 [23] = conditions: Homo sapiens, 2 uM; remark: listed apart in the source
Jurkat = assay: Antiproliferative activity against human Jurkat cells measured after 7 days by Celltiter-glo assay; type: functional, cell-based; conditions: 168 h; how it was run: as §1
BXPC-3 = assay: Antiproliferative activity against human BxPC3 cells measured after 7 days by Celltiter-glo assay; type: functional, cell-based; conditions: BXPC-3, 168 h; how it was run: as §1
Homo sapiens = species: Homo sapiens; assay: Selectivity ratio of IC50 for recombinant human PARP1 to IC50 for PI3Kalpha (unknown origin)

SMILES: Nc1ncc(-c2nc3c(c(N4CCOCC4)n2)CCN(C(=O)c2cc(Cc4n[nH]c(=O)c5ccccc45)ccc2F)C3)cn1
- Activity (MDA-MB-468 [1]): 19.4%
- IC50 [2]: 0.00479 µM
- inhibition (MDA-MB-468 [3]): Active
- Activity (MDA-MB-468 [4]): 1.15%
- IC50 (MDA-MB-468 [5]): 2.57 µM
- IC50 (HCT-116): 1.58 µM
- IC50 [6]: 0.00257 µM
- inhibition in vivo at 50 mg/kg (MDA-MB-468 [7]): 52.7%
- IC50 (MDA-MB-231): 3.55 µM
- inhibition (MDA-MB-468 [8]): Active
- viability at 1 µM (MDA-MB-468 [9]): 65.9%
- inhibition (MDA-MB-468 [10]): Active
- inhibition (MDA-MB-468 [11]): Active
- IC50 (HCC1937): 3.47 µM
- inhibition (MDA-MB-468 [12]): Active
- Activity (MDA-MB-468 [13]): Active
- inhibition (MDA-MB-468 [14]): Active
- Activity (MDA-MB-468 [15]): Active
- Activity (MDA-MB-468 [16]): 14.6%
- Activity (MDA-MB-468 [17]): Active
- Activity [18]: Non-Toxic

SMILES: O=C(c1cc(Cc2n[nH]c(=O)c3ccccc23)ccc1F)N1CCN(C(=O)C2CC2)CC1 [OLAPARIB]
- Activity (MDA-MB-468 [19]): Active
- IC50 (DU-145): 6.31 µM
- IC50 (A549): 5.37 µM
- IC50 (CAKI-1): 7.08 µM
- IC50 (Ramos): 3.98 µM
- IC50 (MDA-MB-468 [5]): 13.8 µM
- IC50 (HCT-116): 3.02 µM
- IC50 (MDA-MB-231): 18.2 µM
- IC50 (A2780): 0.741 µM
- inhibition (MDA-MB-468 [20]): Active
- inhibition (MDA-MB-468 [21]): Active
- IC50 (HCC1937): 4.57 µM
- IC50 (SW-620): 10.2 µM
- Activity (MDA-MB-468 [22]): 91.5%
- inhibition (MDA-MB-468 [23]): Active
- IC50 (Jurkat): 1.7 µM
- IC50 (BXPC-3): 11.7 µM

SMILES: Nc1ncc(-c2nc(N3CCOCC3)nc(N3CCN(C(=O)c4cc(Cc5n[nH]c(=O)c6ccccc56)ccc4F)CC3)n2)cn1
- IC50 [2]: 0.0912 µM
- IC50 [6]: 0.000832 µM
- Ratio IC50 (Homo sapiens): 120
